Measurements: ChEMBL document CHEMBL1141783, “Neuroprotective and antioxidant activity of compounds from the aerial parts of Dioscorea opposita” (2005)

How the values were obtained:
[1] = Neuroprotective activity in Swiss-Webster mouse neocortical cells with oxygen and glucose deprivation assessed as decrease in lactic dehydrogenase leakage at 2.17 uM; type: functional; set-up: scale not given: the % may be the effect or the level left
How it was run: (§1)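 Cultured neocortical cells were exposed to OGD with compound at one of three final concentrations; controls received the same volume of glucose-free Earle's buffer instead. For OGD, the chamber was flushed with 95% N2/5% CO2 for 10 min, sealed, and kept at 37 °C for 25 min, followed by 30 min under normal conditions. The treatment was repeated twice, and cells were held 6 h at 37 °C after the last one. LDH was measured in medium and in freeze-thaw lysate. Leakage = extracellular/(extracellular+intracellular) ×100%.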

[2] = Neuroprotective activity in Swiss-Webster mouse neocortical cells with oxygen and glucose deprivation assessed as decrease in lactic dehydrogenase leakage at 21.7 uM; type: functional; set-up: scale not given: the % may be the effect or the level left; how it was run: as §1
[3] = Neuroprotective activity in Swiss-Webster mouse neocortical cells with oxygen and glucose deprivation assessed as decrease in lactic dehydrogenase leakage at 217 uM; type: functional; set-up: scale not given: the % may be the effect or the level left; how it was run: as §1
Plasma [4] = test: Antioxidant activity in New Zealand White rabbit plasma assessed as increase in conjugated diene formation at 217 uM by thiobarbituric acid method; type: functional, Oryctolagus cuniculus
How it was run: (§2)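 LDL was isolated from New Zealand White rabbit plasma, and its susceptibility to oxidation was measured by a previously published method. Each compound was tested at three final concentrations. Freshly prepared vitamin C served as the positive control.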

Plasma [5] = test: Antioxidant activity in New Zealand White rabbit plasma assessed as increase in conjugated diene formation at 21.7 uM by thiobarbituric acid method; type: functional, Oryctolagus cuniculus; how it was run: as §2
Plasma [6] = test: Antioxidant activity in New Zealand White rabbit plasma assessed as increase in conjugated diene formation at 2.17 uM by thiobarbituric acid method; type: functional, Oryctolagus cuniculus; how it was run: as §2
Brain [7] = test: Antioxidant activity in rat brain assessed as malondialdehyde level at 217 uM by thiobarbituric acid method; type: functional
How it was run: (§3)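 Rat brain MDA was measured by the thiobarbituric acid method, following a previously published protocol. Each compound was tested at three final concentrations. Freshly prepared vitamin C served as the positive control.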

Brain [8] = test: Antioxidant activity in rat brain assessed as malondialdehyde level at 21.7 uM by thiobarbituric acid method; type: functional; how it was run: as §3
Brain [9] = test: Antioxidant activity in rat brain assessed as malondialdehyde level at 2.17 uM by thiobarbituric acid method; type: functional; how it was run: as §3
[10] = Neuroprotective activity in Swiss-Webster mouse neocortical cells with oxygen and glucose deprivation assessed as decrease in lactic dehydrogenase leakage at 3.70 uM; type: functional; set-up: scale not given: the % may be the effect or the level left; how it was run: as §1
[11] = Neuroprotective activity in Swiss-Webster mouse neocortical cells with oxygen and glucose deprivation assessed as decrease in lactic dehydrogenase leakage at 37 uM; type: functional; set-up: scale not given: the % may be the effect or the level left; how it was run: as §1
[12] = Neuroprotective activity in Swiss-Webster mouse neocortical cells with oxygen and glucose deprivation assessed as decrease in lactic dehydrogenase leakage at 370 uM; type: functional; set-up: scale not given: the % may be the effect or the level left; how it was run: as §1
Plasma [13] = test: Antioxidant activity in New Zealand White rabbit plasma assessed as increase in conjugated diene formation at 370 uM by thiobarbituric acid method; type: functional, Oryctolagus cuniculus; how it was run: as §2
Plasma [14] = test: Antioxidant activity in New Zealand White rabbit plasma assessed as increase in conjugated diene formation at 37 uM by thiobarbituric acid method; type: functional, Oryctolagus cuniculus; how it was run: as §2
Plasma [15] = test: Antioxidant activity in New Zealand White rabbit plasma assessed as increase in conjugated diene formation at 3.70 uM by thiobarbituric acid method; type: functional, Oryctolagus cuniculus; how it was run: as §2
Brain [16] = test: Antioxidant activity in rat brain assessed as malondialdehyde level at 370 uM by thiobarbituric acid method; type: functional; how it was run: as §3
Brain [17] = test: Antioxidant activity in rat brain assessed as malondialdehyde level at 37 uM by thiobarbituric acid method; type: functional; how it was run: as §3
Brain [18] = test: Antioxidant activity in rat brain assessed as malondialdehyde level at 3.70 uM by thiobarbituric acid method; type: functional; how it was run: as §3
Plasma [19] = test: Antioxidant activity in New Zealand White rabbit plasma assessed as increase in conjugated diene formation at 568 uM by thiobarbituric acid method; type: functional, Oryctolagus cuniculus; how it was run: as §2
Brain [20] = test: Antioxidant activity in rat brain assessed as malondialdehyde level at 568 uM by thiobarbituric acid method; type: functional; how it was run: as §3

Compound: COc1cc(-c2cc(=O)c3c(O)cc(O[C@@H]4O[C@H](CO)[C@@H](O)[C@H](O)[C@H]4O)cc3o2)ccc1O
- Activity [1]: 27.35%
- Activity [2]: 22.51%
- Activity [3]: 21.99%
- Activity (Plasma [4]): 11.52%
- Activity (Plasma [5]): 66.21%
- Activity (Plasma [6]): 62.24%
- Activity (Brain [7]): 0.95 nmol/mg protein
- Activity (Brain [8]): 1.19 nmol/mg protein
- Activity (Brain [9]): 1.37 nmol/mg protein

Compound: COC1=CC(=O)c2c(ccc3cc(O)c(O)cc23)C1=O
- Activity [10]: 38.3%
- Activity [11]: 41.09%
- Activity [12]: 36.58%
- Activity (Plasma [13]): 95.09%
- Activity (Plasma [14]): 112.97%
- Activity (Plasma [15]): 67.46%
- Activity (Brain [16]): 1.23 nmol/mg protein
- Activity (Brain [17]): 1.43 nmol/mg protein
- Activity (Brain [18]): 1.52 nmol/mg protein

Compound: COc1cc(-c2cc(=O)c3c(O)cc(O)cc3o2)ccc1O[C@@H]1O[C@H](CO)[C@@H](O)[C@H](O)[C@H]1O
- Activity [1]: 25.52%
- Activity [2]: 22.74%
- Activity [3]: 21.14%
- Activity (Plasma [4]): 0.32%
- Activity (Plasma [5]): 30.16%
- Activity (Plasma [6]): 51.62%
- Activity (Brain [7]): 1.16 nmol/mg protein
- Activity (Brain [8]): 1.43 nmol/mg protein
- Activity (Brain [9]): 1.46 nmol/mg protein

Compound: O=C1O[C@H]([C@@H](O)CO)C(O)=C1O [ASCORBIC ACID]
- Activity (Plasma [19]): 0.17%
- Activity (Brain [20]): 1.35 nmol/mg
